# Screening data as filed in PubChem.
# Dynein transport = inhibitors of GR-EGFP nuclear translocation, primary screen, dynein cargo transport inhibitor project, imaging, high-content, 3617.4 mouse cells; actives 0.47% (n = 220,000); z-score, hits read low; test concentration mostly 20 µM; stimulated with dexamethasone, 1 µM; active compounds read low;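 active means plate z-score of nuclear minus cytoplasmic receptor signal below a set negative limit, without overly bright fluorescence or cell loss, cut at about -3.5 in these data, passing the limit was not always enough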;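 further: z-score of nuclear minus cytoplasmic ring GR-EGFP intensity difference per well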
#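 Buffer or medium: tet-free, stripped-serum medium; reagent: dexamethasone at 1.0 µM final, 30 min; incubation: 48 h induction, 1 h compound, 30 min dex at 37 °C; measured by: formaldehyde fixation, Hoechst nuclear stain, 10x automated fluorescence imaging; read-out: nuclear-to-cytoplasmic GR-EGFP distribution per well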
# CHOP UPR activ = activators of apoptotic CHOP UPR arm, primary screen, cell-based, CHO-CHOP luciferase reporter, luminescence, uHTS. AID 449763, 2010. activation, % at 10 µM. UPR activation; percent of tunicamycin response over DMSO baseline. actives 0.34% (n = 330,000);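 active means at 10 µM dose, activation of 40% or more, normalized to positive control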;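 further: 100% = tunicamycin at 10 µg/mL and 0% = DMSO alone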
#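 Test system: CHO-CHOP cells, stable luciferase reporter of PERK-eIF2a-CHOP signalling | Quantity: 500 CHO-CHOP cells per well | Buffer or medium: F12 plus 10% serum | Compound dosing: 10 µM single point, 0.5% DMSO | Schedule: 6 h compound treatment, 37 °C | Signal: Luciferase luminescence | Control set: Tunicamycin high control, DMSO low control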
# Lmaj promast = Leishmania major promastigote growth inhibition, primary screen; actives 9% (n = 200,000); inhibition, % at 10 µM; Leishmania major promastigotes, resazurin fluorescence viability; AID 1063, 2008; in the data active means inhibition above about 50%;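 further: promastigotes grown with compound for 44 hours at 28 °C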
# T cruzi inh = inhibitors of intracellular T. cruzi growth, primary screen, luminescence, NIH3T3 host cells. T. cruzi beta-gal in NIH3T3, 90 h. inhibition, % (test concentration not listed). actives 1.4% (n = 300,000). AID 1885, 2009;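 active means mean inhibition across valid replicates above about 55%, limit read from the data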;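 further: signal also drops with host cell toxicity which is not excluded here; 0% = plate median of DMSO wells and 100% = zero luminescence signal; higher percent means less beta-gal luminescence so fewer parasites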
#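 System: Mouse NIH/3T3 fibroblasts infected with β-gal-expressing T. cruzi Tulahuen C4 | Quantity: NIH/3T3 cells, 5,000 per well | Reagent: 5000 reporter trypomastigotes per well | Dosing: Compound pinned at 50 nL/well, DMSO | Schedule: 3 h host attachment, then at least 90 h co-culture | Detection: GalScreen luminescence, 60 min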
# CHOP inh = inhibitors of CHOP promoter induction, primary screen, cell-based, unfolded protein response, luciferase reporter; CHO-K1 CHOP-promoter luciferase, tunicamycin-induced, 15-18 h; inhibition, % at 10 µM; actives 3.8% (n = 220,000);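 active means compounds that reduced the stress-induced luciferase reporter signal by more than about 70% of percent inhibition, limit read from the data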;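 further: 0% = tunicamycin plus vehicle and 100% = wells without tunicamycin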
# XBP1 UPR activ = activators of adaptive XBP1 UPR arm, primary screen, cell-based, CHO-XBP1 luciferase reporter, luminescence, uHTS | IRE1-XBP1 UPR activation; percent of tunicamycin response, DMSO as zero | activation, % at 20 µM | actives 0.33% (n = 330,000) | AID 463104, 2010;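 active means versus positive control, 20 µM dose yields 30% or more activation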;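 further: 100% = tunicamycin at 10 µg/mL and 0% = DMSO only wells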
#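 Test system: CHO-XBP1 luciferase reporter cells | Buffer or medium: Serum-containing F12 medium, 10% FBS | Schedule: 6 h compound exposure at 37 °C, 5% CO2 | Detection: Steady-Glo luciferase glow luminescence, 10 min after reagent addition | Read-out basis: Activation, % of tunicamycin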
# CHOP confirm = retest of CHOP induction inhibitors, confirmation, cell-based; shares compounds with CHOP inh; actives 45% (n = 2,100); CHO-CHOP promoter luciferase reporter, tunicamycin-induced, luminescence; inhibition, % at 10 µM;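 active means mean of three repeat readings of reporter signal inhibition above a set limit, cut at about 70% in these data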;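 further: 0% = tunicamycin plus vehicle and 100% = wells lacking tunicamycin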
# Active calls of the source: *; . = no result shown. Only a selection was taken, and hits are over-represented in it overall.
SMILES,Dynein transport,CHOP UPR activ,Lmaj promast,T cruzi inh,CHOP inh,XBP1 UPR activ,CHOP confirm
Nc1cc(N)nc(CS)n1,0.38,0,.,-23,0,0,.
COc1ccc(-c2csc(N(CCc3ccccc3)C(=O)COc3ccccc3)n2)cc1,1.1,-2,6,28,32,1,.
N#Cc1c(-c2cccnc2)cc(-c2ccccc2)nc1N,-0.18,0,.,-12,-3,2,.
O=C(NC(=S)Nc1ccc(Cl)cc1)c1ccccc1,-0.23,6,.,-3,-15,3,.
COc1ccccc1-c1cc(C(F)(F)F)nc(S(=O)(=O)CCCC(=O)NC(C)C)n1,-1.6,21,89*,-42,112*,-7,117*
CC1CCCCC1NC(=O)COC(=O)COc1ccccc1F (stereo unspecified),.,0,.,.,.,-1,.
O=C(NCc1ccco1)/C(=C/c1cccc(C(F)(F)F)c1)c1nc2ccccc2[nH]1,-1.1,3,80*,15,96*,-1,34
Cc1cc(N2CCOCC2)nc2ccc(NC(=S)N3CCN(c4ccccc4)CC3)cc12,1.2,9,4,30,101*,0,-13
Cc1cc2nc(-c3ccc(SCC(=O)N4CCc5ccccc54)nc3)[nH]c2cc1C,-0.99,6,86*,44,107*,10,26
CC(C)c1ccc(NC(=O)CN2C(=O)COc3ccc(S(=O)(=O)N4CCOCC4)cc32)cc1,.,1,.,-5,.,-3,.
C(=N\Nc1nc(Nc2ccccc2)nc(Nc2ccccc2)n1)/c1cccnc1,0.92,6,35,43,97*,19,41
Cn1c(=O)cc(SCC(=O)NCCC2=CCCCC2)c2ccc(Cl)cc21,1.1,0,18,10,97*,3,90*
O=C(NCc1ccccc1F)C(=O)NCC1CCCN1S(=O)(=O)c1cccs1 (stereo unspecified),.,2,.,10,.,-2,.
Cc1ccccc1C(=O)NC=C1C(=O)OC(C)(C)OC1=O,1,-1,0,-5,32,0,.
O=Cc1cccc(OC(=O)c2ccc(Cl)cc2Cl)c1,-0.34,5,0,30,101*,0,10
S=c1[nH]nc(C2CCCCC2)n1/N=C/C=C/c1ccccc1,-0.8,-1,-4,20,105*,1,106*
O=C(CN1C(=O)CSc2ccc(S(=O)(=O)N3CCCCC3)cc21)NCc1ccccc1Cl,.,-1,.,10,.,-7,.
CN(C)c1ccc(N=Nc2ccccc2C(=O)OCC(=O)NC2CCCC2)cc1,0.0083,24,7,24,-74,19,.
CCOC(=O)c1ccc(N=c2ssnc2Cl)cc1,0.45,1,-9,-20,98*,0,56
Cc1nnc(NC(=O)CC(NC(=O)C(F)(F)F)c2ccccc2)s1 (stereo unspecified),-0.18,3,-3,-8,10,-1,.
CCOC(=O)c1ccc(NC(=O)CC2Sc3ncnn3C2=O)cc1 (stereo unspecified),-2.3,3,-5,-19,21,-1,.
NC(=O)c1ccc(C(F)(F)F)n(Cc2ccc(Cl)cc2)c1=O,0.61,-1,-6,7,97*,-1,82*
CC(=O)C1=C(c2ccc(Br)cc2)C(=O)c2ccccc2C1=O,-3,.,100*,55*,110*,.,108*
Cc1ccc(C(=O)N2CCN(c3ccc([N+](=O)[O-])c(N4CCOCC4)c3)CC2)cc1,1.6,-1,8,-5,31,0,.
O=C(C[n+]1cn(C(F)F)c2ccccc21)c1ccc(Br)cc1,-1.2,-2,8,-21,101*,1,15
SMILES,Dynein transport,CHOP UPR activ,Lmaj promast,T cruzi inh,CHOP inh,XBP1 UPR activ,CHOP confirm
CCOC(=O)C(=CNc1cc(C)nn1-c1ccc(Cl)cc1)C(=O)OCC,0.53,4,5,17,104*,-2,14
CC1CC(C)CN(C(=O)/C=C/c2ccc(S(=O)(=O)N3CCOCC3)cc2)C1 (stereo unspecified),.,0,.,.,.,-1,.
COc1ccc(CNc2oc(-c3cccc4ccccc34)nc2C#N)cc1,-0.82,-2,-6,13,97*,0,98*
CCCCN=c1scc(-c2ccc3c(c2)NC(=O)CO3)n1N=C1CCCC1,-0.53,0,47,13,106*,0,105*
CCOC(=O)c1c(N)sc(C(O)(C(F)(F)F)C(F)(F)F)c1-c1ccc(Cl)cc1,0.12,-1,29,7,98*,-4,121*
Cc1ccc(O)c(C(=O)CC(=O)c2cccc(F)c2)c1,0.69,23,60*,-8,108*,1,53
O=S(=O)(NCc1cccc(C(F)(F)F)c1)NCc1ccccc1F,-0.96,-1,-5,-5,25,-2,.
CC[C@H](C)[C@@H](C(=O)NCCCCCCCCCCC(=O)N1CCNCC1)n1cc(CCCCCN)nn1,.,-3,.,.,.,-4,.
CC1=C(C(=O)Nc2ccc(C)cc2C)C(c2ccc(Cl)cc2)n2nc(C(=O)OC(C)C)nc2N1 (stereo unspecified),-0.3,5,-3,-9,105*,0,18
Cc1ccc(-n2[nH]c(C)c(C=Nc3ccc4[nH]c(=O)[nH]c4c3)c2=O)cc1,-2.1,2,-3,3,103*,0,-4
O=C1NC(=O)/C(=C/c2ccc(-c3cc(C(=O)O)ccc3Cl)o2)S1,.,2,.,-10,.,-4,.
CCOC(=O)c1ccc(Oc2coc3cc(O)ccc3c2=O)cc1,.,3,.,-16,.,-4,.
Cc1ccc(C2CN(C)C3(C(=O)Nc4ccccc43)C23COc2ccccc2C3=O)cc1 (stereo unspecified),-0.19,-2,29,27,107*,1,88*
O=C(CSc1nc2ccccc2c(=O)[nH]1)Nc1ccccc1C(F)(F)F,.,-2,.,-8,.,-2,.
CCOC(=O)c1[nH]ncc1CN1CCCC(C(=O)c2ccc(OC)c(OC)c2)C1 (stereo unspecified),-0.57,0,-2,13,17,0,.
COc1ccc(NC(=O)Nc2nnc(-c3ccccc3SCc3ccccc3)s2)cc1,-0.94,0,6,17,98*,5,27
